Assay results as given in the array DNA melting data of Ke et al. (doi:10.1101/2024.01.08.574731).

Key:
[1] = melting temperature; fluorescence melt of hairpins on a sequencing array, two-state fit, raised by 9.35 °C to match UV melts; conditions: sodium 0.088 M
Summary of the method: (§1)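 Cy3 signals were normalised both to pre-quench Cy3 and to control constructs. They came from library hairpins carrying annealed Cy3 and quencher oligos on a sequenced MiSeq flow cell, imaged in 50 mM Na-HEPES pH 8.0, 25 mM NaCl, in 2.5 °C steps up to 60 °C. Bootstrapped two-state fits gave melting temperature and folding enthalpy, and four replicates were combined by inverse variance. Fitted temperatures were then raised by 9.35 °C to match UV melts.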

[2] = folding enthalpy; higher = less favourable; fluorescence melt of hairpins on a sequencing array, two-state fit; conditions: sodium 0.088 M
Summary of the method: as §1

Sequence | Tm [1] | folding enthalpy [2]
GGCTAGCGAAAGCTGCC (((.(((....)))))) | 64.3 °C | -22.7 kcal/mol
TTATCGAAAGATAA (((((....))))) | 36.5 °C | -14.7 kcal/mol
GCTGACGGAAACGCCAAC (.((.((....)).)).) | 25.9 °C | -14.1 kcal/mol
GGCTGCGGAAACACAGCC (((((.(....).))))) | 56 °C | -42 kcal/mol
GGCGAGGGAAACCTCGTC (.(((((....))))).) | 60.8 °C | -36.4 kcal/mol
GATCATCTCTATGATC ((((((....)))))) | 47.1 °C | -38.9 kcal/mol
GTAGAGGGAAACTTCTAC (((((.(....).))))) | 35 °C | -21.5 kcal/mol
GACTGTGAAAACAGTC ((((((....)))))) | 58.5 °C | -34.1 kcal/mol
GATCCACAAGTGGATC ((((((....)))))) | 57.9 °C | -38.6 kcal/mol
GATCGACGTTCGATC ((((((...)))))) | 50 °C | -40.8 kcal/mol
GACGAAGGAAACCTCGTC (((((.(....).))))) | 46 °C | -33 kcal/mol
GCGTATAACGC ((((...)))) | 56.4 °C | -21 kcal/mol
GCCGTCGAAAGACCGGC ((((((....))).))) | 60.5 °C | -36.8 kcal/mol
GGAACACCGAAAGGTTCC (((..(((....)))))) | 42.2 °C | -18.4 kcal/mol
GGGGAGGGAAACCTCCTC (.(((((....))))).) | 53.4 °C | -15.6 kcal/mol
GCGCAAGGAAACTTGTGC ((.((((....)))).)) | 54.9 °C | -48.9 kcal/mol
GGTTACGGAAACGTGATC (.(.(((....))).).) | 30.4 °C | -16.3 kcal/mol
GATCATGATCATGATC ((((((....)))))) | 51.4 °C | -52.3 kcal/mol
GACCCTACGAAAGTAGTC (((..(((....)))))) | 28 °C | -11.3 kcal/mol
GGGTGCGAAAGCATCCC ((((((....))).))) | 65.2 °C | -18.5 kcal/mol
GCATTGCGAAAGCACGGC ((..(((....)))..)) | 40 °C | -16.6 kcal/mol
GCGAATTATCGC ((((....)))) | 47.8 °C | -21.3 kcal/mol
GCTCCCGAAAGGGATAGC ((((((....)))..))) | 48.4 °C | -17.5 kcal/mol

Sequence | Tm [1] | folding enthalpy [2]
GAAGACCCGAAAGGGTTC (((..(((....)))))) | 32.6 °C | -8.91 kcal/mol
GGGATTGGAAACGATCTC (.(((.(....).))).) | 31.4 °C | -15.3 kcal/mol
GATACGCGAAAGCGCATC (((.(((....))).))) | 46.4 °C | -20.2 kcal/mol
GATCTAAGACTAGATC ((((((....)))))) | 34.3 °C | -19.9 kcal/mol
GATCGGCGAAAGCCATC (((.(((....)))))) | 35.7 °C | -11 kcal/mol
GGAAAGGGAAACCCTTCC ((((.((....)).)))) | 40 °C | -23.1 kcal/mol
GACCTAGGAAACTAGGTC (((((((....))))))) | 60.5 °C | -42 kcal/mol
GGTAGCGAAAGCTCACC ((((((....))).))) | 48.2 °C | -16.8 kcal/mol
GAGGTTGGAAACGACTTC ((.((.(....).)).)) | 35.2 °C | -24.9 kcal/mol
GATCATACCCATGATC ((((((....)))))) | 46.5 °C | -38.6 kcal/mol
GTTCAGCGAAAGCTAAC (((.(((....)))))) | 36.4 °C | -13.8 kcal/mol
GATGGCACGAAAGTGATC (((..(((....)))))) | 27.2 °C | -12.9 kcal/mol
GCAACGCGAAAGCTTGGC ((.(.((....)).).)) | 38.5 °C | -11.5 kcal/mol
GATCAGTCGACTGATC ((((((....)))))) | 55.5 °C | -53.5 kcal/mol
GATCCCGCGGGGATC ((((((...)))))) | 61 °C | -31.2 kcal/mol
GAGAGACGAAAGTCACTC (((.(((....))).))) | 51.3 °C | -35.1 kcal/mol
CGCGGACCTCTCCGCG ((((((....)))))) | 68.7 °C | -31.9 kcal/mol
GGTCCGCGAAAGCGCACC (((.(((....))).))) | 48.3 °C | -20.9 kcal/mol
GGAGGCGAAAGCCATCC ((((((....))).))) | 49.4 °C | -14.7 kcal/mol
GTGTTCCCGAAAGGGCAC (((..(((....)))))) | 46.1 °C | -22.4 kcal/mol
GGTTTATCGAAAGATACC (((..(((....)))))) | 28 °C | -12.3 kcal/mol
GTTGCAGGAAACCGCAAC (((((.(....).))))) | 51.5 °C | -43.8 kcal/mol
GCTCGGCGAAAGCTGCGC ((.(.((....)).).)) | 56.2 °C | -17.4 kcal/mol

Sequence | Tm [1] | folding enthalpy [2]
GATCGACTCTCGATC ((((((...)))))) | 50.9 °C | -40.6 kcal/mol
GTCAAGGGAAACCCTGAC ((((.((....)).)))) | 43.7 °C | -33.8 kcal/mol
GCTCACGAAAGTGCAGC ((((((....))).))) | 52 °C | -22.9 kcal/mol
GCGTGAGGACGC ((((....)))) | 50.8 °C | -18.9 kcal/mol
GGAAATGGAAACATTTTC (.(((((....))))).) | 38.5 °C | -33.7 kcal/mol
GACATACGAAAGTAGGTC (((.(((....))).))) | 52.7 °C | -39.1 kcal/mol
GTTACCGGAAACAGTAAC (((((.(....).))))) | 32.8 °C | -17.2 kcal/mol
GATCGAGGGATCGATC ((((((....)))))) | 53.4 °C | -34.2 kcal/mol
GCGGCGCGAAAGCGAAGC ((..(((....)))..)) | 68.1 °C | -29 kcal/mol
GTACCAGGAAACCGGTAC (((((.(....).))))) | 46.9 °C | -35.7 kcal/mol
GCTATGCGAAAGCTTGGC ((.(.((....)).).)) | 42.1 °C | -24.6 kcal/mol
GATTCAGGAAACTGAACC (.(((((....))))).) | 31.4 °C | -17.4 kcal/mol
GACCCAGGAAACCGGGTC (((((.(....).))))) | 52.9 °C | -32.8 kcal/mol
GGACACGAAAGTGATTCC ((((((....)))..))) | 31.7 °C | -14.7 kcal/mol
GCGTTGCGAAAGCTAAGC ((.(.((....)).).)) | 59.2 °C | -26.9 kcal/mol
GATCGGCCCCCGATC ((((((...)))))) | 56 °C | -44.9 kcal/mol
GCATACGAAAGTAAATGC ((((((....)))..))) | 42.6 °C | -30 kcal/mol
CGGTCGGAAACGACGCCG ((((((....)))..))) | 36.7 °C | -11.7 kcal/mol
GGTCTGGGAAACTAGGCC ((.((.(....).)).)) | 41.2 °C | -33.4 kcal/mol
GCGATCCCGAAAGGGCGC (((..(((....)))))) | 56.3 °C | -20.6 kcal/mol
GATCTTAAGCAAGATC ((((((....)))))) | 40.1 °C | -31.3 kcal/mol
GTGAGGCGAAAGCCACAC (((.(((....))).))) | 59.6 °C | -26.5 kcal/mol
GCTTAACCGAAAGGTAGC (((..(((....)))))) | 42.2 °C | -19 kcal/mol
